# Measured values as given in ChEMBL document CHEMBL2057168, “(1aR,5aR)1a,3,5,5a-Tetrahydro-1H-2,3-diaza-cyclopropa[a]pentalene-4-carboxylic acid (MK-1903): a potent GPR109a agonist that lowers free fatty acids in humans” (J Med Chem, 2012).
# Calls of active or inactive are those of the source. The calls are words filed in the database; no cut-off is given here.
# Columns and labels:
# [1] = AUC (0 to 8 hrs) in human at 150 mg, po TID administered on day 1 followed by 2-days wash out period after which dosing continued up to day 11 measured on day 11; assay type: ADME, organism-based; design: time < 8 hr, dose 150 mg, route oral; settings: plasma
# Procedure, shortened: (§1)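 Double-blind, placebo-controlled, randomized dose-escalation study in healthy male volunteers, six cohorts of eight (six active, two placebo). Oral dose on day 1, two-day washout, then dosing days 4–11; the 200 mg qd cohort was titrated over days 1–4. Venous blood taken predose and at 0.5–12 h on days 1, 4 and 11; plasma drug measured. τ 12 h (bid), 24 h (qd), 8 h (tid), 6 h (qid).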
# [2] = AUC (0 to 12 hrs) in human at 100 mg, po BID administered on day 1 followed by 2-day wash out period after which dosing continued up to day 11 measured on day 11; assay type: ADME, organism-based; design: time < 12 hr, dose 100 mg, route oral; settings: plasma; procedure, shortened: as §1
# Rhesus monkey [3] = assay: Dose normalized AUC in po dosed rhesus monkey; assay type: ADME, organism-based, Macaca mulatta; settings: in vivo
# [4] = biological target: Hydroxycarboxylic acid receptor 3 (Homo sapiens) (UniProt P49019); assay: Agonist activity at human GPR109b assessed as decrease in forskolin-stimulated cAMP production by HTRF assay; assay type: functional
# Sequence of Hydroxycarboxylic acid receptor 3 (Homo sapiens) (P49019 whole entry): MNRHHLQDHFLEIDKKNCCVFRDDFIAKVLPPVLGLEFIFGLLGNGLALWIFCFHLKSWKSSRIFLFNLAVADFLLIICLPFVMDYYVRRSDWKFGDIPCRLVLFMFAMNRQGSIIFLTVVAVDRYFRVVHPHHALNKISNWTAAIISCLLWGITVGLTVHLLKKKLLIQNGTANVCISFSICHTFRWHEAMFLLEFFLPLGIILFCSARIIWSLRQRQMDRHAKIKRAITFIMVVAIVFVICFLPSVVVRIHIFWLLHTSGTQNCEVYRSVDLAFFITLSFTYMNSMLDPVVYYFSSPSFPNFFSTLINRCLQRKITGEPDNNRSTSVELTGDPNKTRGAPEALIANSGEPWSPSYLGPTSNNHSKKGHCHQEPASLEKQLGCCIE
# [5] = Cmin in human at 100 mg, po BID administered on day 1 followed by 2-day wash out period after which dosing continued up to day 11 measured on day 4 at 12 hrs; assay type: ADME, organism-based; settings: in vivo, read-out: Cmin
# Procedure, shortened: (§2)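 Healthy male volunteers took part in a double-blind, randomized, placebo-controlled dose-escalation study, with cohorts of 8 (6 on drug, 2 on placebo). Each subject got an oral dose on day 1, then a 2-day washout, then dosing on days 4–11. The 200 mg qd group was titrated over days 1–4. Venous plasma was sampled predose and 0.5–12 h postdose on days 1, 4 and 11, and predose on days 5–10 for troughs.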
# [6] = AUC (0 to 12 hrs) in human at 150 mg, po BID administered on day 1 followed by 2-day wash out period after which dosing continued up to day 11 measured on day 1; assay type: ADME, organism-based; design: dose 150 mg, time < 12 hr, route oral; settings: plasma; procedure, shortened: as §1
# [7] = Tmax in human at 100 mg, po BID administered on day 1 followed by 2-day wash out period after which dosing continued up to day 11 measured on day 4; assay type: ADME, organism-based; settings: in vivo
# Procedure, shortened: (§3)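 Double-blind, placebo-controlled, randomized multiple oral dose study in healthy male volunteers (cohorts of eight; six active, two placebo). Dose given on day 1, then a two-day washout, then dosing days 4–11; for the QD arm, subjects were titrated over days 1–4. Venous plasma sampled predose and 0.5, 1, 1.5, 2, 4, 6, 8, 10, 12 h postdose on days 1, 4 and 11. Tmax reported as median (min–max).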
# Homo sapiens [8] = assay: Antidyslipedic activity in human assessed as decrease in free fatty acid level at 50 to 200 mg, po administered as a single dose measured after 8 hrs relative to placebo control; assay type: functional, organism-based
# [9] = AUC (0 to 8 hrs) in human at 150 mg, po TID administered on day 1 followed by 2-days wash out period after which dosing continued up to day 11 measured on day 4; assay type: ADME, organism-based; design: time < 8 hr, dose 150 mg, route oral; settings: plasma; procedure, shortened: as §1
# [10] = Cmin in human at 150 mg, po TID administered on day 1 followed by 2-days wash out period after which dosing continued up to day 11 measured on day 1 at 8 hrs; assay type: ADME, organism-based; settings: in vivo, read-out: Cmin; procedure, shortened: as §2
# [11] = Cmin in human at 150 mg, po BID administered on day 1 followed by 2-day wash out period after which dosing continued up to day 11 measured on day 4 at 12 hrs; assay type: ADME, organism-based; settings: in vivo, read-out: Cmin; procedure, shortened: as §2
# [12] = AUC (0 to 12 hrs) in human at 100 mg, po BID administered on day 1 followed by 2-day wash out period after which dosing continued up to day 11 measured on day 1; assay type: ADME, organism-based; design: dose 100 mg, time < 12 hr, route oral; settings: plasma; procedure, shortened: as §1
# Homo sapiens [13] = assay: Antidyslipidemic activity in dyslipidemia patient assessed as change in HDL-c level at 150 mg administered TID during four week study relative to control; assay type: functional
# Rhesus monkey [14] = assay: Dose normalized Cmax in po dosed rhesus monkey; assay type: ADME, organism-based, Macaca mulatta; settings: in vivo
# Homo sapiens [15] = assay: Antidyslipidemic activity in human assessed as decrease in free fatty acid level 175 mg, po QID administered on day 1 followed by 2-days wash out period after which dosing continued up to day 11 measured on day 4 and 11; assay type: functional, organism-based
# Procedure, shortened: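 Healthy male volunteers in a randomized, double-blind, placebo-controlled multiple-dose study, six active and two placebo subjects per cohort. Oral dosing on day 1, two-day washout, then days 4–11, with titration over days 1–4 for the qd arm.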
# [16] = Plasma clearance in rhesus monkey; assay type: ADME, organism-based, Macaca mulatta
# Cytochrome P450 3A4 = Cytochrome P450 3A4 (Homo sapiens, UniProt P08684); assay: Activity at CYP3A4; assay type: ADME
# Sequence of Cytochrome P450 3A4 (P08684 whole entry): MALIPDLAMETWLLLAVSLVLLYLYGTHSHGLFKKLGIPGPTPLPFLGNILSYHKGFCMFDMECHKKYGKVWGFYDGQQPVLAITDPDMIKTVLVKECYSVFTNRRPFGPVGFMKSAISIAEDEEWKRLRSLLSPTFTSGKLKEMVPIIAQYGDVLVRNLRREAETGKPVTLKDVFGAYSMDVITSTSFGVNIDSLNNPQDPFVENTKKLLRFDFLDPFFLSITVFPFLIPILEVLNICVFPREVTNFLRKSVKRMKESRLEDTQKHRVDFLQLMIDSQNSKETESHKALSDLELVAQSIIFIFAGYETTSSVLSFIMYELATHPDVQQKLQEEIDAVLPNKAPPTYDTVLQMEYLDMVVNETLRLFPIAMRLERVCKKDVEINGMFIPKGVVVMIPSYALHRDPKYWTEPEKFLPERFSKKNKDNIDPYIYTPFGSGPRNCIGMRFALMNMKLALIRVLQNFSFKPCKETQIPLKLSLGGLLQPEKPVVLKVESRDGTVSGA
# [17] = Cmax in human at 150 mg, po TID administered on day 1 followed by 2-days wash out period after which dosing continued up to day 11 measured on day 11; assay type: ADME, organism-based; design: dose 150 mg, route oral; settings: in vivo; procedure, shortened: as §2
# Mus musculus = assay: Dose normalized AUC in po dosed mouse; assay type: ADME, organism-based; settings: in vivo
# [18] = Volume of distribution in dog; assay type: ADME, organism-based, Canis lupus familiaris; settings: in vivo
# Homo sapiens [19] = assay: Activation of GPR109a receptor in po dosed human assessed as PGD2 metabolite level in urine; assay type: functional, organism-based
# [20] = Cmin in human at titreated dose from day 1 to 4 followed by 200 mg, po QD administered up to day 11 measured on day 4 at 12 hrs; assay type: ADME, organism-based; settings: in vivo, read-out: Cmin; procedure, shortened: as §2
# [21] = Cmin in human at titreated dose from day 1 to 4 followed by 200 mg, po QD administered up to day 11 measured on day 11 at 12 hrs; assay type: ADME, organism-based; settings: in vivo, read-out: Cmin; procedure, shortened: as §2
# [22] = AUC (0 to 6 hrs) in human at 175 mg, po QID administered on day 1 followed by 2-days wash out period after which dosing continued up to day 11 measured on day 4; assay type: ADME, organism-based; design: time < 6 hr, dose 175 mg, route oral; settings: plasma; procedure, shortened: as §1
# [23] = AUC (0 to 8 hrs) in human at 150 mg, po TID administered on day 1 followed by 2-days wash out period after which dosing continued up to day 11 measured on day 1; assay type: ADME, organism-based; design: time < 8 hr, dose 150 mg, route oral; settings: plasma
# Procedure, shortened: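 Healthy male volunteers, double-blind placebo-controlled randomized dose escalation; cohorts of eight (six active, two placebo). Oral dose on day 1, two-day washout, then dosing days 4–11. Venous blood predose and 0.5, 1, 1.5, 2, 4, 6, 8, 10, 12 h postdose on days 1, 4 and 11 for plasma drug; dosing interval (τ) 12 h for BID, 8 h for TID; Ctrough taken at end of interval.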
# [24] = Tmax in human at 150 mg, po TID administered on day 1 followed by 2-days wash out period after which dosing continued up to day 11 measured on day 1; assay type: ADME, organism-based; settings: in vivo; procedure, shortened: as §3
# Cytochrome P450 2D6 = Cytochrome P450 2D6 (Homo sapiens, UniProt P10635); assay: Activity at CYP2D6; assay type: ADME
# Sequence of Cytochrome P450 2D6 (P10635 whole entry): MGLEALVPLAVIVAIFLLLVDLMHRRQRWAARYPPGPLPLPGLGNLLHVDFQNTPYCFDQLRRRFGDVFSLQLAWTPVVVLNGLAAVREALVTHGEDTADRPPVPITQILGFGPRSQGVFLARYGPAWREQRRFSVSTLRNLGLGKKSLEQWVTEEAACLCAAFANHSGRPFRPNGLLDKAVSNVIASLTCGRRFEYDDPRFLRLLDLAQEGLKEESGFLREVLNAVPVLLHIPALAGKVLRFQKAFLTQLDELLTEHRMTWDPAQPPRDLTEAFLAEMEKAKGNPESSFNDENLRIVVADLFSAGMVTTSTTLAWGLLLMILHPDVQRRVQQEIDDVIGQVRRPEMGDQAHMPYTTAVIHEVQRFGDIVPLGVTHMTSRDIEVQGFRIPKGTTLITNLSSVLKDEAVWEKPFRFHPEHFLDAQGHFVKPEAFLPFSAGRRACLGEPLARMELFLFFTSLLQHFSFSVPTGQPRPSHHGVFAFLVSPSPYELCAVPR
# [25] = Volume of distribution in mouse; assay type: ADME, organism-based; settings: in vivo
# [26] = Tmax in human at 175 mg, po QID administered on day 1 followed by 2-days wash out period after which dosing continued up to day 11 measured on day 11; assay type: ADME, organism-based; settings: in vivo; procedure, shortened: as §3
# [27] = Tmax in human at 150 mg, po BID administered on day 1 followed by 2-day wash out period after which dosing continued up to day 11 measured on day 1; assay type: ADME, organism-based; settings: in vivo; procedure, shortened: as §3
# [28] = Tmax in human at 50 mg, po BID administered on day 1 followed by 2-day wash out period after which dosing continued up to day 11 measured on day 1; assay type: ADME, organism-based; settings: in vivo; procedure, shortened: as §3
# [29] = Cmax in human at 50 mg, po BID administered on day 1 followed by 2-day wash out period after which dosing continued up to day 11 measured on day 1; assay type: ADME, organism-based; design: dose 50 mg, route oral; settings: in vivo; procedure, shortened: as §2
smiles,measurement,setting,value
O=C(O)c1n[nH]c2c1C[C@H]1C[C@@H]21,AUC at 8 h,[1],0.0879 µM·h
same,AUC at 12 h,[2],0.0611 µM·h
same,AUC/dose,Rhesus monkey [3],8.5 µM·kg·h/mg
same,Activity,[4],inactive
same,concentration at 12 h,[5],0.083 nM
same,AUC at 12 h,[6],0.0977 µM·h
same,Tmax,[7],1 h
same,Activity,Homo sapiens [8],inactive
same,AUC at 8 h,[9],0.0885 µM·h
same,concentration at 8 h,[10],0.869 nM
same,concentration at 12 h,[11],0.241 nM
same,AUC at 12 h,[12],0.0728 µM·h
same,Activity,Homo sapiens [13],4.6%
same,Cmax/dose,Rhesus monkey [14],5.1 µM·kg/mg
same,Activity,Homo sapiens [15],Active
same,clearance,[16],5.1 mL/min/kg
same,Activity,Cytochrome P450 3A4,Not Active
same,Cmax,[17],44.9 nM
same,AUC/dose,Mus musculus,4.1 µM·kg·h/mg
same,Vd,[18],0.41 L/kg
same,Activity,Homo sapiens [19],Dose-dependent effect
same,concentration at 12 h,[20],0.244 nM
same,concentration at 12 h,[21],0.273 nM
same,AUC at 6 h,[22],0.113 µM·h
same,AUC at 8 h,[23],0.102 µM·h
same,Tmax,[24],0.5 h
same,Activity,Cytochrome P450 2D6,Not Active
same,Vd,[25],0.75 L/kg
same,Tmax,[26],0.75 h
same,Tmax,[27],1.25 h
same,Tmax,[28],1 h
same,Cmax,[29],12.3 nM
